Entries after “also recorded” stand apart in the source; their conditions may differ. No end group written: not given here.
Key:
[1] = target: hNav1.5-CW/F1760K mutant Na+ channels (Homo sapiens, UniProt Q14524, A410W/F1760K/L409C); details: ref Wang and Wang, cited from earlier work
[2] = system: voltage-gated Na+ channels; details: ref Catterall, 1980; Wang and Wang, 2003; Strichartz, et al., 1987; cited from earlier work
[3] = target: T1, inactivation-deficient hNav1.5-CW mutant Na+ channels (Homo sapiens, UniProt Q14524, A410W/L409C); assay: On and off rates of β4_154–167 binding at 50 mV; type: cell-based
In short: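 HEK293t cells transiently co-expressing inactivation-deficient hNav1.5-CW with rat β1, whole-cell clamp at 22–24°C, holding −140 mV. Peptide was included in the pipette solution (NaF/NaCl/EGTA/HEPES, pH 7.2) at 25–250 μM. The time-dependent block at 50 mV was fitted single-exponentially. 1/τ was plotted against concentration and fitted by linear regression: slope gave kon, intercept gave koff; n = 5.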

[4] = target: T2, hNav1.5-CW inactivation-deficient mutant Na+ channels (Homo sapiens, UniProt Q14524, A410W/L409C); assay: Use-dependent block during repetitive pulses; type: cell-based; details: for use-dependent block of peak currents, 20 ms pulses: β4_154–167 n = 6, acetyl-KIFMK-amide n = 5
Shaker K+ channels = details: 50 mV, ref Murrell-Lagnado and Aldrich, 1993; cited from earlier work
[5] = target: T3, inactivation-deficient hNav1.5-L409C/A410W (hNav1.5-CW) Na+ channels (Homo sapiens, UniProt Q14524, A410W/L409C); type: cell-based; details: intracellular peptide, 50 mV; 25–250 μM for β4_154–167
In short: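 Transiently transfected HEK293t cells (calcium phosphate; CD8 bead selection; used 1–4 d) expressing hNav1.5-L409C/A410W with rat β1. Peptide at 25–250 μM was dialysed via the pipette. Whole-cell currents were recorded at 50 mV from −140 mV holding, at 22–24°C. Decay was fitted with a single exponential. Steady-state block was taken ∼30 min after break-in.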

[6] = target: T1, inactivation-deficient hNav1.5-CW mutant Na+ channels; assay: Resurgent Na+ currents near the activation threshold; type: cell-based; details: 2 mM in pipette, −80 to −20 mV, five cells
In short: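 Whole-cell recording at room temperature (22–24°C) from transfected HEK293t cells expressing hNav1.5-CW plus rat β1, with 2 mM acetyl-peptide in the internal solution. After the test pulse, tail currents were recorded at −80 to −20 mV in 20-mV steps. Bath: 65 mM NaCl, 85 mM choline Cl, 2 mM CaCl2, 10 mM HEPES, pH 7.4. Five cells.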

[7] = target: T2, hNav1.5-CW inactivation-deficient mutant Na+ channels; assay: Unblocking upon repolarization, two-pulse protocol; type: cell-based; details: 2 mM in pipette
In short: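 Whole-cell hNav1.5-CW currents were recorded in HEK293t cells at room temperature with 2 mM peptide in the pipette. A two-pulse protocol with a 10-ms interpulse interval was used. Peak current amplitude at the second pulse was compared with that at the first.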

[8] = system: BTX-modified wild-type hNav1.5 Na+ channels; assay: Time-dependent block of BTX-modified wild-type Na+ currents; type: cell-based; details: 4 μM BTX; acetyl-KIFMK-amide 2 mM, β4_154–167 1 mM, after 2,000 pulses
In short: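 Channels were modified by 4 μM BTX (final, from 0.5 mM DMSO stock) in the pipette, which also held either 2 mM acetyl-KIFMK-amide or 1 mM peptide. Cells were held at −140 mV and depolarized to 50 mV. The maintained-to-peak current ratio at 50 mV was measured. Five to six cells.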

[9] = target: T3, inactivation-deficient hNav1.5-L409C/A410W (hNav1.5-CW) Na+ channels; details: ref Eaholtz et al., 1994; Tang et al., 1996; Wang and Wang, 2005; cited from earlier work
[10] = system: inactivation-deficient rNav1.2 Na+ channels; details: ref Eaholtz et al., 1994; Tang et al., 1996; Wang and Wang, 2005; cited from earlier work
[11] = system: Na+ channels in dissociated neurons; details: ref Grieco and Raman, 2004; cited from earlier work
[12] = 2 mM in pipette, 50 mV/20 ms at 1 Hz

## Batrachotoxin [BTX]
[1]; 2003
  sensitivity of hNav1.5-CW/F1760K to BTX (in words): BTX-resistant
[2]
  effect of BTX on voltage-gated Na+ channels (in words): eliminates the fast inactivation of voltage-gated Na^+ channels

## KKLITFILKKTREK [β4_154–167]
[3]; read-out: off rate (koff) of binding
  koff: 49.1 s⁻¹
[3]; read-out: on rate (kon) of binding
  kon: 1.01e+07 M⁻¹ s⁻¹
[4]; [12]
  use-dependent block of peak currents, 20 ms pulses: 2.9 ± 1.6%

## ShB peptide: the first 20 amino acids on the NH2 terminus of the Shaker channel (MAAVAGLYGLGEDRQHRKKQ; UniProt P08510 1-20, looked up, fragment)
Shaker K+ channels
  koff: 13.8 s⁻¹

## acetyl-KIFMK-amide
[5]
  time-dependent block of inactivation-deficient Na+ currents (in words): restored the fast inactivation phenotype in hNav1.5 inactivation-deficient Na^+ channels
[6]
  resurgent tail currents near activation threshold (in words), acetyl-KIFMK-amide: elicited robust resurgent currents
[4]; [12]
  additional use-dependent block on outward peak and inward tail currents: ~65%
  tail current decay relative to β4_154–167: four times faster
  use-dependent block of peak currents, 20 ms pulses: 62.4 ± 3.1%
[4]; 2 mM in pipette, repetitive pulses, 3 ms, n = 5
  use-dependent block, 3 ms pulses: 28.5 ± 0.4%
[4]; 50 mV for 1 ms at 1 Hz, n = 5
  fitted τ of use-dependent block, 1 ms pulses: 27.1 pulses
  use-dependent block, 1 ms pulses: 15.5 ± 0.4%
[4]; repetitive pulses, 3 ms, n = 5
  fitted τ of use-dependent block, 3 ms pulses: 14.5 pulses
[7]; short test pulse, n = 6
  tail current decay τ, short test pulse: 0.23 ± 0.02 ms
[7]; −140 mV, two-pulse protocol, 10-ms interval, six cells
  unblocking upon repolarization (in words): also occurred rapidly
[8]
  block of BTX-modified open Na+ channels (in words): resistant to β4_154–167 and acetyl-KIFMK-amide block; also recorded: little time-dependent block was found
[9]
  restoration of fast inactivation, inactivation-deficient hNav1.5 (in words): can restore fast inactivation
[1]; hNav1.5-F1760K, 2005
  effect of hNav1.5-F1760K on time-dependent block (in words): hinders its time-dependent block
  effect of hNav1.5-F1760K on use-dependent block (in words): abolishes the use-dependent block
[10]
  restoration of fast inactivation, rNav1.2 (in words): can restore fast inactivation

## β-pompilidotoxin
[11]
  effect on fast inactivation gating (in words): slowed the fast inactivation gating considerably

— publication PMC2151501 (The Journal of General Physiology, 2006)
